Published values pooled from the literature.
Lines come from different studies, so protocols differ.
Target: Macrophage-stimulating protein receptor (MST1R, Homo sapiens, UniProt Q04912)

SMILES	test	conditions	quantity	result
CCN(CC)CCNC(=O)c1c(C)[nH]c(/C=C2\C(=O)Nc3ccc(F)cc32)c1C	enzyme activity, inhibitor	0.1 µM	remaining activity	97%
O=C1CCc2cc(Nc3cc(OC4CCOCC4)c([N+](=O)[O-])cc3Cl)ccc2N1	cell-free assay, competition with immobilised ligand	1 µM	remaining binding	100%
Cc1ccc(Nc2nccc(N(C)c3ccc4c(C)n(C)nc4c3)n2)cc1S(N)(=O)=O	cell-free assay	10 µM	inhibition	-4%
COc1cccc2c(NCc3ccccc3)nc(-n3c(N)nc4ccccc43)nc12	target engagement in cells, inhibitor, chemoproteomics	20 mM	inhibition	-13.2%
CNC(=O)c1cc(Oc2ccc(NC(=O)Nc3ccc(Cl)c(C(F)(F)F)c3)cc2)ccn1	cell-free assay	0.3 µM	inhibition	-10%
CC/C(=N\NC(=O)NCc1cccc(O)c1)c1ccc(O)c(C)c1O	enzyme activity, inhibitor	0.1 µM	inhibition	-1.5%
Cc1[nH]c(/C=C2\C(=O)Nc3ccc(F)cc32)c(C)c1C(=O)N[C@H]1CCN(C(=O)N(C)C)C1	enzyme activity, inhibitor	1 µM	remaining activity	96%
CC(C)(C)c1nc2c(s1)c1nc(N)ncc1c1ccc(NS(=O)(=O)c3c(F)cccc3F)c(F)c12	enzyme activity, inhibitor, radiometric	1 µM	remaining activity	116%
Cc1cc(-n2nc(Cc3cc(F)cc(C(F)(F)F)c3)nc2C)ccc1C(N)=O	cell-free assay, competition with immobilised ligand	1 µM	remaining binding	100%
Oc1cccc(-c2nc(N3CCOCC3)c3oc4ncccc4c3n2)c1	cell-free assay	0.5 µM	remaining signal	94.3%
O=C(N1CCS(=O)(=O)CC1)N1C[C@H](c2ccc(OC(F)(F)F)cc2)C[C@H](c2nc(C3CC3)no2)C1	cell-free assay, competition with immobilised ligand	1 µM	remaining binding	100%
Cc1ccc(C(=O)Nc2ccc(CN3CCN(C)CC3)c(C(F)(F)F)c2)cc1C#Cc1cnc2cccnn12	cell-free assay	23.5 nM	remaining signal	100%
O=C(Nc1ccc(Oc2ccc(F)cc2)cc1)N1CCc2ncccc2[C@H]1c1ccc(F)cc1	cell-free assay, competition with immobilised ligand	1 µM	remaining binding	98%
Cc1ccc(C(=O)NCc2ccsc2)cc1C#Cc1cn(C(C)C)c2ncnc(N)c12	enzyme activity, inhibitor	1 µM	activity vs control	80%
N#CCCc1ccc2c(c1)-c1[nH]c3ccc([N+](=O)[O-])cc3c1CC(=O)N2	cell-free assay	0.5 µM	remaining signal	107%
COc1cc(-c2cn(C3CCc4ccccc4N(CC(F)(F)F)C3=O)nn2)ccc1-n1ccc(C)n1 (stereo not shown)	cell-free assay, competition with immobilised ligand	1 µM	remaining binding	96%
CCN(CC)c1ccc(C2=NNC(=O)CC2C)cc1[N+](=O)[O-] (stereo not shown)	enzyme activity, inhibitor	10 µM	remaining activity	106%
Cc1cc(NC(=O)c2cccc3cc(-c4cccc5[nH]nc(N)c45)ccc23)ccc1F	enzyme activity, inhibitor	0.1 µM	activity vs control	110%
CCCCNc1ncc2c(-c3ccc(F)cc3)nn(C[C@H]3CC[C@H](N)CC3)c2n1	target engagement in cells, inhibitor, chemoproteomics	20 mM	inhibition	-12.3%
COc1cc2ncnc(Nc3ccc(Oc4ccccc4)cc3C)c2cc1OC	enzyme activity, inhibitor	1 µM	inhibition	-3%
Cc1sc(C(=O)NC2COC2)cc1-n1cc(NC(=O)Nc2c(F)cccc2Cl)cn1	enzyme activity, inhibitor	10 µM	remaining activity	96.9%
O=C1Nc2ccc(Cl)cc2C1=Cc1cc(Cl)c(O)c(Cl)c1	cell-free assay	0.5 µM	remaining signal	94.8%
Cn1nc(C(F)(F)F)cc1-c1cnc(N2CCc3cc(S(=O)(=O)Nc4c(F)cc(Cl)cc4F)cc(N4CCCC4=O)c32)nc1	cell-free assay, competition with immobilised ligand	1 µM	remaining binding	100%
C=CC(=O)Nc1cc(Nc2nccc(Nc3cc(Cl)c(F)cc3C(C)(C)O)n2)c(OC)cc1N1CC[C@@H](N(C)C)C1	enzyme activity, inhibitor	1 µM	inhibition	8%
O=c1nc(-c2ccccn2)sc2ccccc12	cell-free assay, competition with immobilised ligand	1 µM	remaining binding	100%
CN1CC(Oc2cnc(C#N)cc2-c2ccn3nc(NC(=O)C4CC4)cc3c2)C1	enzyme activity, inhibitor	1 µM	inhibition	5%
CNCc1ccccc1-c1csc([C@@H](C)Nc2nc(C)nc3cc(OC)c(OC)cc23)c1	cell-free assay, competition with immobilised ligand	1 µM	remaining binding	100%
CCN(CC)CCNC(=O)c1c(C)[nH]c(/C=C2\C(=O)Nc3ccc(F)cc32)c1C	cell-free assay	10 µM	inhibition	-1%
